Assay results: ChEMBL document CHEMBL1154138, “Antioxidant C-glucosylxanthones from the leaves of Arrabidaea patellifera” (J Nat Prod, 2008)

Assays:
[1] = tested on: Radical scavenging activity; assay: Antioxidant activity assessed as ratio of drug concentration to DPPH concentration causing 50% DPPH radical scavenging activity […]; format: functional
[2] = Antioxidant activity assessed as protection against peroxyl radical-induced alkaline phosphatase oxidation by fluorimetric assay; format: functional
In short: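 Microplate assay on pure compounds measuring protection of alkaline phosphatase (ALP) against peroxyl radical-induced loss of activity. EC50 is the antioxidant concentration that protects ALP to 50% from this loss, reported as pEC50.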

[3] = tested on: Plasmodium falciparum; assay: Antiplasmodial activity against chloroquine-sensitive Plasmodium falciparum 3D7 by [3H]hypoxanthine incorporation assay; format: functional, organism-based

Row | SMILES | Ratio [1] | EC50 [2] | IC50 [3]
1 | O=c1c(O)c(-c2ccc(O)c(O)c2)oc2cc(O)cc(O)c12 [QUERCETIN] | 0.092 | 1000 nM | 
2 | O=c1c2cc(O)c(O)cc2oc2cc(O)c([C@@H]3O[C@H](CO)[C@@H](O)[C@H](O)[C@H]3O)c(O)c12 [MANGIFERIN] | 0.12 | 1260 nM | 23800 nM
3 | O=C(/C=C/c1ccc(O)cc1)O[C@@H]1[C@@H](O)[C@H](c2c(O)cc3oc4cc(O)c(O)cc4c(=O)c3c2O)O[C@H](CO)[C@H]1O | 0.16 | 830 nM | 18100 nM
4 | O=C(/C=C/c1ccccc1)O[C@@H]1[C@@H](O)[C@H](c2c(O)cc3oc4cc(O)c(O)cc4c(=O)c3c2O)O[C@H](CO)[C@H]1O | 0.16 | 980 nM | 
5 | O=C(/C=C/c1ccc(O)c(O)c1)O[C@@H]1[C@@H](O)[C@H](c2c(O)cc3oc4cc(O)c(O)cc4c(=O)c3c2O)O[C@H](CO)[C@H]1O | 0.1 | 1180 nM | 
6 | O=C(O[C@@H]1[C@@H](O)[C@H](c2c(O)cc3oc4cc(O)c(O)cc4c(=O)c3c2O)O[C@H](CO)[C@H]1O)c1ccc(O)cc1 | 0.11 | 980 nM | 26500 nM
7 | O=C(/C=C/c1ccc(O)cc1)OC[C@H]1O[C@@H](c2c(O)cc3oc4cc(O)c(O)cc4c(=O)c3c2O)[C@H](O)[C@@H](O)[C@@H]1O | 0.23 | 1480 nM | > 38200 nM
